Assay results reported in ChEMBL document CHEMBL3108756, “Evaluation of aminohydantoins as a novel class of antimalarial agents” (ACS Med Chem Lett, 2014).
pIC50: −log10 of the molar value. Calls of active or inactive are those of the source. The rule behind the calls is not given here.

Legend:
Plasmodium falciparum [1] = test: Antimalarial activity against chloroquine-sensitive Plasmodium falciparum 3D7 infected in […] after 72 hrs by SYBR Green I-based fluorescence method; assay type: functional, organism-based; details: for pIC50: 3D7, 72 h
[2] = target: Plasmepsin II (Plasmodium falciparum) (UniProt P46925); test: Inhibition of Plasmodium falciparum plasmepsin-2 after 60 mins by fluorescence assay
[3] = test system: Plasmepsin IV (Plasmodium falciparum); test: Inhibition of Plasmodium falciparum plasmepsin-4 after 60 mins by fluorescence assay
Plasmepsin V = Plasmepsin V (Plasmodium falciparum (isolate 3D7), UniProt Q8I6Z5); test: (§1) Inhibition of Plasmodium falciparum […] plasmepsin-5 using DABCYL-GNKRTLAQKQG-EDANS as substrate measured every 15 mins of 75 mins by fluorescence assay
[4] = target: Plasmepsin V (Plasmodium falciparum (isolate 3D7)) (UniProt Q8I6Z5); test: as §1
Plasmodium chabaudi [5] = test: Antimalarial activity against Plasmodium chabaudi ASS infected in NIH mouse assessed as inhibition of parasitemia at 4.5 mg/kg, po qd for 4 days; assay type: functional; details: 96 h
Method in brief: (§2)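 Mice infected with P. chabaudi were given oral doses once daily for four days, starting four hours after infection. Parasitemia was read on Day 4 postinoculation and expressed as percent inhibition of parasitemia.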

[6] = Plasma concentration in Plasmodium chabaudi ASS infected NIH mouse at 100 mg/kg, po qd measured 6 hrs after post last dose on day 3; assay type: ADME, organism-based; parameters: dose 100 mg/kg, route oral
Method in brief: (§3)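 P. chabaudi-infected mice were dosed orally once daily for four days, starting four hours post-infection. Plasma compound levels were measured at 1, 6 and 24 h after the last dose on Day 3.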

[7] = Plasma concentration in Plasmodium chabaudi ASS infected NIH mouse at 100 mg/kg, po qd measured 24 hrs after post last dose on day 3; assay type: ADME, organism-based; parameters: dose 100 mg/kg, route oral; method in brief: as §3
[8] = Plasma concentration in Plasmodium chabaudi ASS infected NIH mouse at 100 mg/kg, po qd measured 1 hr after post last dose on day 3; assay type: ADME, organism-based; parameters: dose 100 mg/kg, route oral; method in brief: as §3
Plasmodium chabaudi [9] = test: Antimalarial activity against Plasmodium chabaudi ASS infected in NIH mouse assessed as inhibition of parasitemia at 100 mg/kg, po qd for 4 days; assay type: functional; details: 96 h; method in brief: as §2
Cytochrome P450 3A4 = Cytochrome P450 3A4 (Homo sapiens, UniProt P08684); test: Inhibition of human recombinant CYP3A4 after 30 mins; assay type: ADME; details: recombinant enzyme, 0.5 h
Cytochrome P450 2C19 = Cytochrome P450 2C19 (Homo sapiens, UniProt P33261); test: Inhibition of human recombinant CYP2C19 after 30 mins; assay type: ADME; details: recombinant enzyme, 0.5 h
Cytochrome P450 2D6 = Cytochrome P450 2D6 (Homo sapiens, UniProt P10635); test: Inhibition of human recombinant CYP2D6 after 30 mins; assay type: ADME; details: recombinant enzyme, 0.5 h
Cytochrome P450 2C9 = Cytochrome P450 2C9 (Homo sapiens, UniProt P11712); test: Inhibition of human recombinant CYP2C9 after 30 mins; assay type: ADME; details: recombinant enzyme, 0.5 h
Cytochrome P450 1A2 = target: T1, Cytochrome P450 1A2 (Homo sapiens, UniProt P05177); test: Inhibition of human recombinant CYP1A2 after 30 mins; assay type: ADME; details: recombinant enzyme, 0.5 h
T1 sequence (P05177 whole entry): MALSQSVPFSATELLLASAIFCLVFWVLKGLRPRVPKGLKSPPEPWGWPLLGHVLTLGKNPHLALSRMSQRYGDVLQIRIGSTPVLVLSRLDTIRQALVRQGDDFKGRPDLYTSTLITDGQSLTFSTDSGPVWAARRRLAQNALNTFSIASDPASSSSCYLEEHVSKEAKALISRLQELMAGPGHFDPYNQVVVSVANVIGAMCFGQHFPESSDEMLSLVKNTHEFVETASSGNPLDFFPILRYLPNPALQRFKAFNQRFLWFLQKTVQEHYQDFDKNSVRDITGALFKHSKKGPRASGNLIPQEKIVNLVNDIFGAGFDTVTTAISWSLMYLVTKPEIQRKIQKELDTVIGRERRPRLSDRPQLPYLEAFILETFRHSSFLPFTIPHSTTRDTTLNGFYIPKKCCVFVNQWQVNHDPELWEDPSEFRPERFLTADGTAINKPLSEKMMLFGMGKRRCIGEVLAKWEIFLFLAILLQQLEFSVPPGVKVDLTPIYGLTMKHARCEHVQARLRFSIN

HepG2 = test: Cytotoxicity against human HepG2 cells after 72 hrs; assay type: cell-based; details: hepg2, 72 h
Plasmodium falciparum [10] = test: Antimalarial activity against chloroquine-sensitive Plasmodium falciparum 3D7 infected in […] after 48 hrs by SYBR Green I-based fluorescence method; assay type: functional, organism-based
Plasmodium falciparum [11] = test: Antimalarial activity against chloroquine and pyrimethamine-resistant Plasmodium falciparum Dd2 infected in […] after 48 hrs by SYBR Green I-based fluorescence method; assay type: functional
[12] = Plasma concentration in Plasmodium chabaudi ASS infected NIH mouse at 110 mg/kg, po qd measured 30 mins after post last dose on day 3; assay type: ADME, organism-based; parameters: dose 110 mg/kg, route oral
[13] = Plasma concentration in Plasmodium chabaudi ASS infected NIH mouse at 110 mg/kg, po qd measured 24 hrs after post last dose on day 3; assay type: ADME, organism-based; parameters: dose 110 mg/kg, route oral; method in brief: as §3
Plasmodium chabaudi [14] = test: Antimalarial activity against Plasmodium chabaudi ASS infected in NIH mouse assessed as inhibition of parasitemia at 110 mg/kg, po qd for 4 days; assay type: functional; details: 96 h; method in brief: as §2

Cytochrome P450 2D6, sequence (P10635 whole entry): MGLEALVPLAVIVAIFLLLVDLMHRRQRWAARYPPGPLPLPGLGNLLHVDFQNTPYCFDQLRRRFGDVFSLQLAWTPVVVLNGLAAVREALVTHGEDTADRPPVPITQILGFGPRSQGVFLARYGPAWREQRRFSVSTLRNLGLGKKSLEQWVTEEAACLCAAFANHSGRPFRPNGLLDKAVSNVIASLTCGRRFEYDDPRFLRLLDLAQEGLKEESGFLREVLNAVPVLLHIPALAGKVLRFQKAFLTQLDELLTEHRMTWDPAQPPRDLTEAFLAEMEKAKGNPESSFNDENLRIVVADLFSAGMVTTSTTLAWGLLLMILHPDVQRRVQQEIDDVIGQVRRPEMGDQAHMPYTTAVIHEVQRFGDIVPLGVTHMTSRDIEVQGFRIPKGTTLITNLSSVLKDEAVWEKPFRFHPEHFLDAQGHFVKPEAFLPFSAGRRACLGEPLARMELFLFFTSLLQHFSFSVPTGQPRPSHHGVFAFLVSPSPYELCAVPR
Cytochrome P450 2C9, sequence (P11712 whole entry): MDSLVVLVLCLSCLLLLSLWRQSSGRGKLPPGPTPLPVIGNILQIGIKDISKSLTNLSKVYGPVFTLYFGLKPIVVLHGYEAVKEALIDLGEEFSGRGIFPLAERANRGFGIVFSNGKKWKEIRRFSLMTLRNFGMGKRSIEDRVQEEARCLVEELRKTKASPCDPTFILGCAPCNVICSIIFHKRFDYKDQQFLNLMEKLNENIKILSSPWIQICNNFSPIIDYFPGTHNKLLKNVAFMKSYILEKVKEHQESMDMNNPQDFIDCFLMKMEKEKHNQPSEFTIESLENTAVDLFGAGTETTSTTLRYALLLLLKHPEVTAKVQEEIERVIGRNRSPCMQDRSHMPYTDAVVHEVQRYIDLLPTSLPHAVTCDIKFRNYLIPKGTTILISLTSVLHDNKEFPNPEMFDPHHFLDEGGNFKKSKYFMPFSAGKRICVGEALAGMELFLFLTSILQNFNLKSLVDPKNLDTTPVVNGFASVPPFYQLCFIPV
Cytochrome P450 3A4, sequence (P08684 whole entry): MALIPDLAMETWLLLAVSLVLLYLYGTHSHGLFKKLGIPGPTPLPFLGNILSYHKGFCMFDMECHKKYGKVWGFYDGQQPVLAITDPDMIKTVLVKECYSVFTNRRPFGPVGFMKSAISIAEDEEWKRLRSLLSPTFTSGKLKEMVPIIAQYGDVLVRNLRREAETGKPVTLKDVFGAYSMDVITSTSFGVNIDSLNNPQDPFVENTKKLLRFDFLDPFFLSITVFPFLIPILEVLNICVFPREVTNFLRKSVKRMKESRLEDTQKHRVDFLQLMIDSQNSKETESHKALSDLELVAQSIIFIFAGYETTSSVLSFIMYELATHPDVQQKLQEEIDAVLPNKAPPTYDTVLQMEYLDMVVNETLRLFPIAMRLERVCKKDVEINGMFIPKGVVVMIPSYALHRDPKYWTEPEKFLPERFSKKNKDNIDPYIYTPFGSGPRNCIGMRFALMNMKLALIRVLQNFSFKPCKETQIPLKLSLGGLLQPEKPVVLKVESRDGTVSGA
Plasmepsin II (Plasmodium falciparum), sequence (P46925 125-453 limits assumed): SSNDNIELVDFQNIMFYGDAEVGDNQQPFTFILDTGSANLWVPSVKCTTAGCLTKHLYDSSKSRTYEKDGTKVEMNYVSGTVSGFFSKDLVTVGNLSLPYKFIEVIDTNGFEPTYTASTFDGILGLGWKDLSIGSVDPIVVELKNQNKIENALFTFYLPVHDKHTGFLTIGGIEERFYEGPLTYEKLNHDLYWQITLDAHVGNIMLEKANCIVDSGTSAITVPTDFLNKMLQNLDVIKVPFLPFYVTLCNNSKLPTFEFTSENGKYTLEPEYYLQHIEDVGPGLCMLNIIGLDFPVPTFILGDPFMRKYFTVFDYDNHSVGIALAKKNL
Cytochrome P450 2C19, sequence (P33261 whole entry): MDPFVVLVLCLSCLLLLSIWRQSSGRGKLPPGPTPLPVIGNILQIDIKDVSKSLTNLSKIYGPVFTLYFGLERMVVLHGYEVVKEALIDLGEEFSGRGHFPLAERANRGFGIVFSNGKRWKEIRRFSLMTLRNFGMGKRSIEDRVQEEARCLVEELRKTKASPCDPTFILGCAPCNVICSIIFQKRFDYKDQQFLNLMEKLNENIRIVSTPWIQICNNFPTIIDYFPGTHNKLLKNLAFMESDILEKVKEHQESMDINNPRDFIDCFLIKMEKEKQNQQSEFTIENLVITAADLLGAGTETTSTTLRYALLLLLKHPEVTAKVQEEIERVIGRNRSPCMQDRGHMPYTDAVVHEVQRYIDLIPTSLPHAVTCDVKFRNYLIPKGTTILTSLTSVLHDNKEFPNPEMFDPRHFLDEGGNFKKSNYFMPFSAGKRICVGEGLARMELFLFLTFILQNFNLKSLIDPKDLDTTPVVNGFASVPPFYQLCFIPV
Plasmepsin V, sequence (Q8I6Z5 whole entry): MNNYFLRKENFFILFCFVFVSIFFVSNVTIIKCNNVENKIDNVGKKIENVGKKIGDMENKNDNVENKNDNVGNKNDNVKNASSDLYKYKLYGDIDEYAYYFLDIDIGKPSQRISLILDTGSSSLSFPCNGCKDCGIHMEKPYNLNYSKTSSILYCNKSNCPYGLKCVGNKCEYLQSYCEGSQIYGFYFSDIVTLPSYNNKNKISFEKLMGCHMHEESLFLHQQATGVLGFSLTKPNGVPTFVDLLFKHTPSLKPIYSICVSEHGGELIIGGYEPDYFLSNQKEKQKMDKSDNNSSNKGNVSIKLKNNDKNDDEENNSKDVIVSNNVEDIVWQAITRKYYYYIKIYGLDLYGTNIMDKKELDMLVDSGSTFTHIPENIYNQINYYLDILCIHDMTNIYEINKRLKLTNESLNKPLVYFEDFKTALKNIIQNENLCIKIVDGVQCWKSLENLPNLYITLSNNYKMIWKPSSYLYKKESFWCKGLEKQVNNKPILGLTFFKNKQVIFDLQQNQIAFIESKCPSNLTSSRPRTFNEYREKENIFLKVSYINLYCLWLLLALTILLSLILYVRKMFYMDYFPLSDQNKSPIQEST
Plasmepsin V (Plasmodium falciparum (isolate 3D7)), sequence (Q8I6Z5 whole entry, looked up): as the sequence (Q8I6Z5 whole entry) above

Structure (SMILES): COc1ccc(C2(c3ccc(OC)cc3)NC(=O)N(C3CCCCC3)C2=O)cc1
- inhibition (Plasmodium falciparum [1]): inactive
- inhibition [2]: inactive
- inhibition [3]: inactive

Structure (SMILES): COc1ccc(C2(c3ccc(OC)cc3)NC(=N)N(C3CCN(C(=O)OC(C)(C)C)CC3)C2=O)cc1
- pIC50 (Plasmodium falciparum [1]): 6.36

Structure (SMILES): Cc1cccc(C)c1OCC(=O)N[C@@H](Cc1ccccc1)[C@@H](O)C[C@H](Cc1ccccc1)NC(=O)[C@H](C(C)C)N1CCCNC1=O [LOPINAVIR]
- pIC50 (Plasmepsin V): < 4.70

Structure (SMILES): COc1ccc(C2(c3ccc(OC)cc3)NC(=S)N(C3CCCCC3)C2=O)cc1
- inhibition (Plasmodium falciparum [1]): inactive
- inhibition [2]: inactive

Structure (SMILES): COc1ccc(C2(c3ccc(OC)cc3)NC(=N)N(C)C2=O)cc1
- pIC50 (Plasmodium falciparum [1]): 5.10

Structure (SMILES): COc1ccc(C2(c3ccc(OC)cc3)NC(=N)N(C(C)C)C2=O)cc1
- pIC50 (Plasmodium falciparum [1]): 5.78

Structure (SMILES): COc1cccc(C2(c3cccc(OC)c3)NC(=N)N(C3CCCCC3)C2=O)c1
- inhibition [4]: inactive
- pIC50 (Plasmodium falciparum [1]): 6.11

Structure (SMILES): CCN(CC)CCCC(C)Nc1ccnc2cc(Cl)ccc12 (stereo not given) [CHLOROQUINE]
- inhibition in vivo at 4.5 mg/kg (Plasmodium chabaudi [5]): 100%

Structure (SMILES): COc1cccc(C2(c3cccc(-c4ccncc4)c3)NC(=N)N(C3CCCCC3)C2=O)c1 (racemic)
- pIC50 (Plasmodium falciparum [1]): 6.50

Structure (SMILES): COc1ccc(C2(c3ccc(OC)cc3)NC(=N)N(C3CCCCCC3)C2=O)cc1
- pIC50 (Plasmodium falciparum [1]): 6.37

Structure (SMILES): CC(C)(C)N1C(=N)NC(c2ccccc2)(c2ccccc2)C1=O
- pIC50 (Plasmodium falciparum [1]): < 4.00

Structure (SMILES): COc1ccc(C2(c3ccc(OC)cc3)NC(=N)N(C3CCC(O)CC3)C2=O)cc1 (stereo not given)
- pIC50 (Plasmodium falciparum [1]): 4.83

Structure (SMILES): N=C1NC(c2ccccc2)(c2cccc(Oc3ccccc3)c2)C(=O)N1C1CCCCC1 (racemic)
- pIC50 (Plasmodium falciparum [1]): 6.37

Structure (SMILES): CCC(CN1C(=N)NC(c2ccc(OC)cc2)(c2ccc(OC)cc2)C1=O)c1ccccc1 (stereo not given)
- pIC50 (Plasmodium falciparum [1]): 6.61

Structure (SMILES): COc1ccc(C2(c3ccccc3)NC(=N)N(C3CCCCC3)C2=O)cc1 (racemic)
- pIC50 (Plasmodium falciparum [1]): 6.27

Structure (SMILES): COc1ccc(C2(c3ccc(OC)cc3)NC(=N)N(Cc3ccccc3)C2=O)cc1
- pIC50 (Plasmodium falciparum [1]): 6.07

Structure (SMILES): Cc1cccc(C2(c3cccc(C)c3)NC(=N)N(C3CCCCC3)C2=O)c1
- pIC50 (Plasmodium falciparum [1]): 6.27

Structure (SMILES): COc1cccc(C2(c3ccccc3)NC(=N)N(C3CCCCC3)C2=O)c1 (racemic)
- pIC50 (Plasmodium falciparum [1]): 6.04

Structure (SMILES): COc1ccc(C2(c3cccc(-c4ccccc4)c3)NC(=N)N(C3CCCCC3)C2=O)cc1 (racemic)
- pIC50 (Plasmodium falciparum [1]): 5.83

Structure (SMILES): COc1ccc(C2(c3ccc(OC)cc3)NC(=N)N(CC3CCCCC3)C2=O)cc1
- concentration at 6 h [6]: 2190 ng/mL
- concentration at 24 h [7]: 7 ng/mL
- concentration at 1 h [8]: 2520 ng/mL
- inhibition in vivo at 100 mg/kg (Plasmodium chabaudi [9]): 73%
- inhibition (INH) (Cytochrome P450 3A4): Active
- inhibition (INH) (Cytochrome P450 2C19): Not Active
- inhibition (INH) (Cytochrome P450 2D6): Not Active
- inhibition (INH) (Cytochrome P450 2C9): Not Active
- inhibition (INH) (Cytochrome P450 1A2): Not Active
- Activity (HepG2): Toxic
- inhibition (Plasmodium falciparum [10]): Active
- inhibition (Plasmodium falciparum [11]): Active
- pIC50 (Plasmodium falciparum [1]): 6.42

Structure (SMILES): CCOc1ccc(C2(c3ccc(OCC)cc3)NC(=N)N(C3CCCCC3)C2=O)cc1
- pIC50 (Plasmodium falciparum [1]): 6.33

Structure (SMILES): COc1ccc(C2(c3ccc(OC)cc3)NC(=N)N(C3CCOCC3)C2=O)cc1
- concentration at 0.5 h [12]: 4140 ng/mL
- concentration at 24 h [13]: 29 ng/mL
- inhibition in vivo at 110 mg/kg (Plasmodium chabaudi [14]): 63%
- inhibition (INH) (Cytochrome P450 3A4): Active
- inhibition (INH) (Cytochrome P450 2C19): Not Active
- inhibition (INH) (Cytochrome P450 2D6): Not Active
- inhibition (INH) (Cytochrome P450 2C9): Not Active
- inhibition (INH) (Cytochrome P450 1A2): Not Active
- Activity (HepG2): Toxic
- inhibition (Plasmodium falciparum [10]): Active
- inhibition (Plasmodium falciparum [11]): Active
- pIC50 (Plasmodium falciparum [1]): 6.34

Structure (SMILES): CCN1C(=N)NC(c2ccc(OC)cc2)(c2ccc(OC)cc2)C1=O
- pIC50 (Plasmodium falciparum [1]): 5.40
